Structures can show the parent of a compound that is named as a salt. Where two headings read alike, the source gives them in different places.

For assay [1], the target named is LPA1 receptor (Cricetulus griseus, UniProt G3HUC7). The format is cell-based, Chinese hamster. As to conditions: CHOK1/Gα15/GCaMP6s-CAAX.
Assay [2] has as its target CaV3.3 (Homo sapiens, UniProt Q9P0X4). The assay is described as follows: cell-based. It is filed as cell-based. As to conditions: for potentiator activity at CaV3.3: GCaMP6s-CAAX FLIPR, CRC, EC10 KCl.
Assay [3] deals with CaV3.1 (Homo sapiens, UniProt O43497). The format is cell-based. As to conditions: GCaMP6s-CAAX FLIPR, CRC, low CaCl2. Summed up: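 HEK293 cells co-expressing CaV3.1, Kir2.3 and GCaMP6s-CAAX in DMEM/F-12 GlutaMAX + 10% FBS + 1.25 μg/mL puromycin. Induced with 1 μg/mL doxycycline, seeded at 16k/well on poly-D-lysine and grown 2 days at 37 °C. Equilibrated ~60 min at room temperature in the dark in buffer (133 mM NaCl, 10 HEPES, 10 glucose, 4 KCl, 1 CaCl2, pH 7.3). Stimulated with 1.5 mM (low) or 5.0 mM (high) CaCl2 on FLIPR Tetra at room temperature; peak over baseline used.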

Assay [4] addresses CaV3.2 (Homo sapiens, UniProt O95180). It is filed as cell-based. As to conditions: GCaMP6s-CAAX FLIPR, CRC, EC10 KCl. An outline of the steps: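 Inducible HEK293 CaV3.2/Kir2.3/GCaMP6s-CAAX cells, with no antibiotics in assay plates. Doxycycline (1 μg/mL) induction, 16k/well, 2 days at 37 °C, then ~60 min at room temperature in buffer of 133 mM NaCl, 10 HEPES, 10 glucose, 4 KCl, 1 CaCl2, pH 7.3. […] Peak response over baseline after each addition.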

Assay [5] deals with C3a receptor (Cricetulus griseus, UniProt A0A061I1T5). The format is cell-based, Chinese hamster. As to conditions: read-out: EC50, increase in fluorescence (C3a receptor); CHOK1/Gα15/GCaMP6s-CAAX. An outline of the steps: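 CHOK1-Gα15 cells stably expressing GCaMP6s-CAAX, kept in F-12K + 10% FBS with hygromycin (100 μg/mL) and G-418 (700 μg/mL). Seeded at 16k/well and grown 2 days at 37 °C. Buffer was HBSS + 20 mM HEPES + 0.1% fatty-acid-free BSA, pH 7.3; 30 min at 37 °C in the dark. FLIPR Tetra at 37 °C: ex 470-495/em 515-575 nm, 1 Hz, two additions. Agonist was hC3a; antagonist mode used 20 nM hC3a. Peak over baseline, scaled from buffer (0%) to saturating agonist (100%). Four replicates, two experiments.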

CaV3.3, sequence (Q9P0X4 whole entry): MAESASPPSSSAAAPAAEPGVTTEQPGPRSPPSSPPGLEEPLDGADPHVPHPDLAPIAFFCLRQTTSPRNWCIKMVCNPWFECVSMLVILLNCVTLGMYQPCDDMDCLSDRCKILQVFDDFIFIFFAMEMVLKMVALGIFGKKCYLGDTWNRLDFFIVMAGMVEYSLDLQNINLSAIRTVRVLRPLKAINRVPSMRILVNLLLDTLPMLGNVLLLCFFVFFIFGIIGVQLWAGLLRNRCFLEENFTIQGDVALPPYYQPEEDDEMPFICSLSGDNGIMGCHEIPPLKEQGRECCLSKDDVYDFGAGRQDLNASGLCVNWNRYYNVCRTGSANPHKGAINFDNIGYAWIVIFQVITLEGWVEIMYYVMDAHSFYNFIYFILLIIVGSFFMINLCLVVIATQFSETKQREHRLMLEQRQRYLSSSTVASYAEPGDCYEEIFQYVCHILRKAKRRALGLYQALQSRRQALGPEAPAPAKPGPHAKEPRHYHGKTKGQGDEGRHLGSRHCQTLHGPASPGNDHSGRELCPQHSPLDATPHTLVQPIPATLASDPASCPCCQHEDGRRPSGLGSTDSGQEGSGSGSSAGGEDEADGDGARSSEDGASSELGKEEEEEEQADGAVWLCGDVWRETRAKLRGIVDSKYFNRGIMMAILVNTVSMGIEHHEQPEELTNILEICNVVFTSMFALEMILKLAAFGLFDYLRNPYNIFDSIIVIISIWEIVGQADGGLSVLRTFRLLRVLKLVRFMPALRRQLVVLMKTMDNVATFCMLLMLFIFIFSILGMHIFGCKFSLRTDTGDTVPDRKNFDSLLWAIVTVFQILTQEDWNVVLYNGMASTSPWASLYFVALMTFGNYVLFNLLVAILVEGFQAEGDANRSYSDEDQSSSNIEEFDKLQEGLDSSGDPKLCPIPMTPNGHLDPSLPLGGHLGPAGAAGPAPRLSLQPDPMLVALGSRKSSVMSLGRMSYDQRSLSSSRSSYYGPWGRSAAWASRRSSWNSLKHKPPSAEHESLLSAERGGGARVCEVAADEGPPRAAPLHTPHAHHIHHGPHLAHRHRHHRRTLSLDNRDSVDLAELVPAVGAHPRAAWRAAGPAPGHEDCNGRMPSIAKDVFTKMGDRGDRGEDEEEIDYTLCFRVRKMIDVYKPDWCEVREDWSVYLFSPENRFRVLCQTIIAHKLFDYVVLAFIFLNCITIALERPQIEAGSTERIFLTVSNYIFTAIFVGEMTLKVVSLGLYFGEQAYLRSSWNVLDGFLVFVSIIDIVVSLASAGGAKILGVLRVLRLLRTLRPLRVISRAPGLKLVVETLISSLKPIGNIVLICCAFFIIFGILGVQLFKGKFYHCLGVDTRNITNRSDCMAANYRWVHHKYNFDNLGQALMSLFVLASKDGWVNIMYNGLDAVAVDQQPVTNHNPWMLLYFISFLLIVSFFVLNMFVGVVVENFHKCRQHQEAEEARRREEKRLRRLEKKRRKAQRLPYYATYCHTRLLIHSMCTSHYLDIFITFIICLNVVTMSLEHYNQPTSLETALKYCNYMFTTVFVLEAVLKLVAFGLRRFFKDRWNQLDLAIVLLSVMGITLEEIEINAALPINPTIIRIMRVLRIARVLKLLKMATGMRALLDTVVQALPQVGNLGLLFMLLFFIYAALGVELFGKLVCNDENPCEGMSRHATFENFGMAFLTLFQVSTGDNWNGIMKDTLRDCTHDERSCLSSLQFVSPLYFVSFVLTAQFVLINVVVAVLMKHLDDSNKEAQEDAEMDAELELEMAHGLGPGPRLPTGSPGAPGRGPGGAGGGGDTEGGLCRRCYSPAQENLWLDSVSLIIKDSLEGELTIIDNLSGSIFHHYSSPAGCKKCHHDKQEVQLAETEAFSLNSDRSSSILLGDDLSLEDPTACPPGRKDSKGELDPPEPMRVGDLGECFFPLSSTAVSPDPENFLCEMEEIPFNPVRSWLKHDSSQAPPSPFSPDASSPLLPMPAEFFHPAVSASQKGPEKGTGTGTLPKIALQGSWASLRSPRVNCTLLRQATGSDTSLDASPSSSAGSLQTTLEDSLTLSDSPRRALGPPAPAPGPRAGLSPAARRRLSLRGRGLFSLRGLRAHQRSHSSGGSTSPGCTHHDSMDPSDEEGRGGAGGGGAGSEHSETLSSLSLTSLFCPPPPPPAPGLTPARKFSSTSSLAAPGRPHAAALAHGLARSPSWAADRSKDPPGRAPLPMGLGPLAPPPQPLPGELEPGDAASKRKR
CaV3.2, sequence (O95180 whole entry): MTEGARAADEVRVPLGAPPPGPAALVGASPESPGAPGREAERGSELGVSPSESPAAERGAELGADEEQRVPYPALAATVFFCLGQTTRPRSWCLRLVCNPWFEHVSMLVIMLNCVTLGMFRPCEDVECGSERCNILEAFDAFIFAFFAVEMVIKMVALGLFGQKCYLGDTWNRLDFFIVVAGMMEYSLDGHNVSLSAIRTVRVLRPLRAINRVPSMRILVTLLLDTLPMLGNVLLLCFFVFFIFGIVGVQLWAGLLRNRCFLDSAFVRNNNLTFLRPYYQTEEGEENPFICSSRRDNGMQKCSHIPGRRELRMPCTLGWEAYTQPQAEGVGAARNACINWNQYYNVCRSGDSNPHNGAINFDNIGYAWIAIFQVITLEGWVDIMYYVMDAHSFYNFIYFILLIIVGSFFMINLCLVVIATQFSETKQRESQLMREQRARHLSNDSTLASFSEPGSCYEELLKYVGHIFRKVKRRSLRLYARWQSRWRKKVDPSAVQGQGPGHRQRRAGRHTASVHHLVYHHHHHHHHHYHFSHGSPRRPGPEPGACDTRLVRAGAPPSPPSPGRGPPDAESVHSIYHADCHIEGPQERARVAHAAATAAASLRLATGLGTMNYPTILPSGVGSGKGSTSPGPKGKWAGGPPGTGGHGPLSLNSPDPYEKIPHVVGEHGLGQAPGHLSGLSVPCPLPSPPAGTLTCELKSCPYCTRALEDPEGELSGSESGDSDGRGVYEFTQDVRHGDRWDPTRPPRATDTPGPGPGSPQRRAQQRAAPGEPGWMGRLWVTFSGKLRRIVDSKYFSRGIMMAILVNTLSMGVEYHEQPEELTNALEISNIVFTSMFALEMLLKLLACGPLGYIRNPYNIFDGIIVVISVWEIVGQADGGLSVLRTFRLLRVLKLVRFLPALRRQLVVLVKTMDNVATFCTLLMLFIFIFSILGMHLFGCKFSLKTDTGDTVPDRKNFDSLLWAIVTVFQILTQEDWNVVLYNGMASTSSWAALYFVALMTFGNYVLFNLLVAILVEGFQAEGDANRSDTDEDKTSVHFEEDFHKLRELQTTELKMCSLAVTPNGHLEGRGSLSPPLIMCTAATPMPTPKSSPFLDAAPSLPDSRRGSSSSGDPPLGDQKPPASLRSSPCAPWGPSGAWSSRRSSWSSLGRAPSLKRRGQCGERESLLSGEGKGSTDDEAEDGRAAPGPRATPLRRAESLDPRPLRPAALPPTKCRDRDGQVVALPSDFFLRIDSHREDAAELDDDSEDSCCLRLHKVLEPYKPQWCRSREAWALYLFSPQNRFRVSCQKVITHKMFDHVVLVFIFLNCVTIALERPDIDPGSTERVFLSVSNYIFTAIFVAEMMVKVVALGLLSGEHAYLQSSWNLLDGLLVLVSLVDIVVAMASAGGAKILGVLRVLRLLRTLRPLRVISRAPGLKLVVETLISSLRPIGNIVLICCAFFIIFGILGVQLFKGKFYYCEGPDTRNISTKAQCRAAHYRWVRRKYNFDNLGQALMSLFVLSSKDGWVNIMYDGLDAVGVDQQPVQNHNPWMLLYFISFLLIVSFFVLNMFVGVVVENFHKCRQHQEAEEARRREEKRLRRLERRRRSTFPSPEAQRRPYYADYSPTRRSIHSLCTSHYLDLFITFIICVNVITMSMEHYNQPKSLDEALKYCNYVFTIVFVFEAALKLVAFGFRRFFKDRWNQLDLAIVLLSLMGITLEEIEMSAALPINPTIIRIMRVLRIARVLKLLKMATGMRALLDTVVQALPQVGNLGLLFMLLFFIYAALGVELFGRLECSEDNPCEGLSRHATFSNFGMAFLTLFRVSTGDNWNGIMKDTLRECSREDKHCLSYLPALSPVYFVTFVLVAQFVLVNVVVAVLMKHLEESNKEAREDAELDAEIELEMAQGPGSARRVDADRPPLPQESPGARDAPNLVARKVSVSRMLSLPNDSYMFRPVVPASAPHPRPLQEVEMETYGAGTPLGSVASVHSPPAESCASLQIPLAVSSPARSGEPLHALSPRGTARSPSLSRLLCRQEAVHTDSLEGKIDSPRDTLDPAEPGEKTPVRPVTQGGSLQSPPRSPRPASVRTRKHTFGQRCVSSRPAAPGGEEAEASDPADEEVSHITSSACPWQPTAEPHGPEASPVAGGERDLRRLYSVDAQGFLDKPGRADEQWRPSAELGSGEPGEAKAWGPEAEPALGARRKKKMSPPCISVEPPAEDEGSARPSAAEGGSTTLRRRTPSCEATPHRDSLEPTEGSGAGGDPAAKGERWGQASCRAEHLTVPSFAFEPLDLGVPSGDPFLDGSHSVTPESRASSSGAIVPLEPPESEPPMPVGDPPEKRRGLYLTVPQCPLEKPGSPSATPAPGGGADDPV
LPA1 receptor, sequence (G3HUC7 1-364): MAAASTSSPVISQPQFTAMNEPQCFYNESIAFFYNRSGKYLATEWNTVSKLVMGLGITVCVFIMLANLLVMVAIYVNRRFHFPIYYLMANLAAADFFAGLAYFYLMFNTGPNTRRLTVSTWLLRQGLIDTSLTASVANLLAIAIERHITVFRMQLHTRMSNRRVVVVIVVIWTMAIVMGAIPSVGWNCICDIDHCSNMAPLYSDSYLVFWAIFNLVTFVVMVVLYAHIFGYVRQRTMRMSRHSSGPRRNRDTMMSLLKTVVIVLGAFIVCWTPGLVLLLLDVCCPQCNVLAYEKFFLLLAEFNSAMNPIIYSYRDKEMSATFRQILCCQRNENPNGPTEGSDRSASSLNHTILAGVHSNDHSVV

The term IC50 denotes the midpoint of a concentration-inhibition curve. `Cc1noc(-c2ccc(-c3ccc(CC(=O)O)cc3)cc2)c1NC(=O)O[C@H](C)c1ccccc1` [AM095]: in assay [1] (read-out: IC50, block of LPA1-mediated signal, EC80 agonist), the IC50 is 240 ± 20 nM.

Consider `CCOC(=O)C1=C(N2CCCCC2)C2(CC1=O)C(=O)N=C1C(C)=CC=CN12` (centres unmarked) [SAK3], for which the “potentiator activity at CaV3.3” value in assay [2] was “neither SAK3 (Figure 3D) nor ST-101 (Supporting Information Figure S3) displayed potentiator activity”. Moreover, the “potentiator activity at CaV3.1” value in assay [3] is reported as “neither SAK3 (Figure 3D) nor ST-101 (Supporting Information Figure S3) displayed potentiator activity”. Besides, in assay [4], the “potentiator activity at CaV3.2” value is “neither SAK3 (Figure 3D) nor ST-101 (Supporting Information Figure S3) displayed potentiator activity”.

In the case of `O=C1N=C2C=CC=CN2C12Cc1ccccc1C2` [ST-101], in assay [2], the “potentiator activity at CaV3.3” value is given as “neither SAK3 (Figure 3D) nor ST-101 (Supporting Information Figure S3) displayed potentiator activity”. Further, in assay [3], the “potentiator activity at CaV3.1” value is reported as “neither SAK3 (Figure 3D) nor ST-101 (Supporting Information Figure S3) displayed potentiator activity”. The “potentiator activity at CaV3.2” value in assay [4] is reported as “neither SAK3 (Figure 3D) nor ST-101 (Supporting Information Figure S3) displayed potentiator activity”.

For the molecule `CC1=C(C(=O)OC(C)C)C(c2cccc([N+](=O)[O-])c2)C(C(=O)OC2CN(C(c3ccccc3)c3ccccc3)C2)=C(N)N1` (centres unmarked) [azelnidipine], the half-inhibitory concentration (IC50) in assay [2] came to 26000 nM.

Regarding `Fc1ccc(C(c2ccc(F)cc2)N2CCN(C/C=C/c3ccccc3)CC2)cc1` [flunarizine dihydrochloride], the IC50 in assay [2] is 1200 nM.

With `CCOC(=O)Nc1ccc(NCc2ccc(F)cc2)nc1N` [flupirtine maleate], the midpoint of inhibition in assay [2], the IC50, lay at 3500 nM.

In the case of `COC(=O)C1=C(C)NC(C)=C(C(=O)OC(C)(C)CN(C)CCC(c2ccccc2)c2ccccc2)C1c1cccc([N+](=O)[O-])c1` (centres unmarked) [lercanidipine hydrochloride], inhibition in assay [2] was half-maximal at 410 nM (IC50).

For the molecule `CN(C)C(=O)C(CCN1CCC(O)(c2ccc(Cl)cc2)CC1)(c1ccccc1)c1ccccc1` [loperamide hydrochloride], inhibition in assay [2] was half-maximal at 1300 nM (IC50).

As to `CC(C)c1ccc(CC(=O)N[C@H](C)c2ccc(OCC(F)(F)F)cn2)cc1` [mk-8998], the IC50 in assay [2] was 37 nM.

`COC(=O)C1=C(C)NC(C)=C(C(=O)OCCN(C)Cc2ccccc2)C1c1cccc([N+](=O)[O-])c1` (centres unmarked) [nicardipine hydrochloride] gave an IC50 in assay [2] of 2100 nM.

For `CCOC(=O)C1=C(C)NC(C)=C(C(=O)OC)C1c1cccc([N+](=O)[O-])c1` (centres unmarked) [nitrendipine], inhibition in assay [2] was half-maximal at 18000 nM (IC50).

In assay [2], `CCOC(=O)Nc1ccc(NCc2ccc(F)cc2)cc1N` [retigabine] had a half-maximal inhibitory concentration (IC50) of 9400 nM.

Consider `C[C@@H](NC(=O)Cc1ccc(C2CC2)cc1)c1ccc(OCC(F)(F)F)cn1` [tta-a2], for which the “effect on KCl-induced CaV3.3-dependent fluorescence signal” value in assay [2] was “blocked”. The IC50 in assay [2] (read-out: IC50 against CaV3.3) was determined as 53 nM.

The EC50 is the concentration giving half of the maximal effect. In the case of human C3a [hC3a], the EC50 in assay [5] is 4.5 ± 0.5 nM.

lysoPA18:1: in assay [1] (read-out: EC50, increase in fluorescence (LPA1 receptor agonist)), the half-maximal effective concentration (EC50) is 1010 ± 190 nM.
